Screening data: PubChem BioAssay, The Scripps Research Institute Molecular Screening Center
Only some compounds are listed: those with a hit (about 4.3% of all), similar ones and a draw of the others.
TAAR1 antag: antagonists of human TAAR1 | 360,000 tested, 1.5% active | AID 624466 | Q96RJ0 | inhibition, % at 3 µM | CHO RD-HGA16 TAAR1, Fluo-8 calcium fluorescence, antagonist;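 active = inhibition above a per-plate cutoff, the mean inhibition of test compounds on that plate plus 3 SD, cut at about 49% in these data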;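 also: 0% = DMSO plus EC80 beta-PEA response and 100% = DMSO alone without agonist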
Target sequence (Q96RJ0 whole entry, looked up): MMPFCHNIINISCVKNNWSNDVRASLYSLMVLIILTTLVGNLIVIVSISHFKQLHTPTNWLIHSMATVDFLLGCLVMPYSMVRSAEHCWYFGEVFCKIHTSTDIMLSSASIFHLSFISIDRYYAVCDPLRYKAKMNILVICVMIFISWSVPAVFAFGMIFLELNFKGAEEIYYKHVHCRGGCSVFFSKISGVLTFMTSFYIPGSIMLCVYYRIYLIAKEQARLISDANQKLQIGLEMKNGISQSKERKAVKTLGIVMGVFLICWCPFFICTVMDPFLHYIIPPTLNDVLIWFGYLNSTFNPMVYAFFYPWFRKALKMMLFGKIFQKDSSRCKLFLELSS
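Material: CHO RD-HGA16 cells bearing hTAAR1; compound dosing: one-point dosing, 3 µM nominal final; schedule: dye loading 75 min at 37 °C, then 30 min room temperature; measured by: calcium fluorescence with Fluo-8; control set: vehicle and agonist controls; replication: n of 1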
GalR3 antagonist: antagonists of human GalR3; O60755; HEK293 GalR3-CNG cAMP membrane potential fluorescence; galR3 body fused to GalR1 C-terminus; inhibition, % at 3 µM; 360,000 tested, 0.44% active;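 active = inhibition above the screen-wide average plus 3 SD, cut at about 13% in these data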;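 also: forskolin and galanin both at EC90 stimulate the cells; cAMP rise reported by CNG channel membrane potential dye signal; 0% = forskolin plus galanin with DMSO and 100% = forskolin alone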
Target sequence (O60755 1-299 limits assumed): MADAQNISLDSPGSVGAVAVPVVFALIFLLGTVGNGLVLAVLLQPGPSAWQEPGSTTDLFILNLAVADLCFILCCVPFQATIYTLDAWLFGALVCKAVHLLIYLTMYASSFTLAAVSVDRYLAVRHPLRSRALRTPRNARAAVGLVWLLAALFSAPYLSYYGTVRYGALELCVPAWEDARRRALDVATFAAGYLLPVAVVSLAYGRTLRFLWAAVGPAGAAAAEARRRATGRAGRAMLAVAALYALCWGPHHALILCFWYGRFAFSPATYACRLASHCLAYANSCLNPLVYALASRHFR
TAAR1 ag: human TAAR1 agonism | Q96RJ0 | CHO RD-HGA16 TAAR1, Fluo-8 calcium fluorescence; vehicle wells 0%, saturating PEA agonist 100% | activation, % at 3 µM | 360,000 tested, 0.99% active;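 active = activation above the mean activation of all test compounds in the run plus 3 SD, cut at about 38% in these data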
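System: CHO-derived RD-HGA16 cells with stable Gα16 and human TAAR1. Times: 17-24 h plating, Fluo-8 75 min 37 °C, 30 min RT. Measured by: calcium-sensitive Fluo-8 signal, excitation 470-495, emission 515-575 nm. Read-out basis: % activation relative to PEA EC100 response. Control set: DMSO and PEA EC100. Repeats: no replicates (n 1).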
CHO parental Ca: counter-screen for OX1R antagonists: effect in parental CHO cells; parental CHO-K1, ATP-induced calcium, Fluo-8 fluorescence; inhibition, % at 5.6 µM; 330,000 tested, 0.63% active;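 active = inhibition above that plate's mean sample inhibition plus 3 SD, cut at about 26% in these data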;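 also: 0% = ATP-challenged DMSO wells and 100% = DMSO wells without ATP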
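Material – parental CHO cells · Reagent – ATP stimulus · Compound – single nominal dose of 5.6 µM per compound · Detection – Fluo-8 fluorescence · Read-out basis – percent inhibition of calcium signal · Controls – ATP-challenged DMSO wells low, unchallenged DMSO wells high · Repeats – no replicates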
OX1R antag-1: blocks the human orexin 1 receptor; inhibition, % at 5 µM; CHO/OX1R cells, Fluo-8 calcium fluorescence, orexin A; O43613; 330,000 tested, 0.43% active;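 active = inhibition above its plate's threshold, mean inhibition of all tested compounds on the plate plus 3 SD, cut at about 37% in these data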;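 also: 0% = orexin A challenge wells and 100% = SB-334867-A antagonist wells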
OX1R antag-2: blocks the human orexin 1 receptor; O43613; OX1R-expressing cells, FRET antagonist read-out; inhibition, % at 6.6 µM; 330,000 tested, 1.8% active; in the data active = inhibition mostly above about 38%, no sharp cut-off; inactive = mostly below about 40%;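 also: 0% = agonist challenge alone and 100% = reference antagonist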
OX1R Ca confirm: confirmation of human orexin 1 receptor antagonists. 1,100 tested, 38% active. shares compounds with OX1R antag-1. CHO/OX1R cells, orexin A calcium Fluo-8 fluorescence. inhibition, % at 5 µM. AID 492963; in the data active = inhibition above about 29%;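 also: 0% = agonist challenge alone and 100% = reference antagonist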
CHO Ca triplic: counter-screen: parental CHO calcium response change, triplicate. shares compounds with OX1R antag-1. parental CHO-K1, ATP-induced calcium, Fluo-8 fluorescence. inhibition, % at 5.6 µM. 1,100 tested, 9.3% active. AID 492965;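 active = inhibition above a per-plate limit, the mean inhibition of that plate's test compounds plus 3 SD, cut at about 25% in these data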;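 also: 0% = ATP challenge with DMSO and 100% = DMSO without ATP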
An asterisk follows results filed as active; . = not tested or not shown.

SMILES	TAAR1 antag	GalR3 antagonist	TAAR1 ag	CHO parental Ca	OX1R antag-1	OX1R antag-2	OX1R Ca confirm	CHO Ca triplic
COc1cc(OC)c(/C=N/NC(N)=S)cc1Br	-2	0	-1	-3	-4	9	.	.
O=C(COc1ccc(C(=O)NCc2cccnc2)cc1)Nc1cccc(C(F)(F)F)c1	19	-2	11	16	28	34	12	17
CN(c1ccccc1)S(=O)(=O)c1cccc(NC(=O)Cc2n[nH]c(=O)c3ccccc23)c1	29	-9	5	-8	36	5	5	-6
Cc1ccc2c(c1)nnn2C1CCN(S(=O)(=O)c2cccc(S(=O)(=O)N(C)C)c2)CC1	56*	-7	19	22	35	35	38*	25*
C[C@@H](CSc1ccc(Br)cc1)CN1CC[C@H](NC(=O)OCc2ccccc2)CCC1=O	43	-5	9	18	53*	0	-4	0
COc1cccc(S(=O)(=O)NCc2ccc(C(=O)Nc3cccc(Cl)c3)cc2)c1	50*	-5	9	16	45*	52	-1	-1
Cc1cccc(NC(=O)Nc2cnccn2)c1	0	-4	0	0	1	10	.	.
O=C1Nc2c(Cl)cc(Cl)cc2C1=O	1	-3	4	.	.	.	.	.
COC(=O)CSc1nnc(-c2ccc(S(=O)(=O)NCc3cccs3)cc2)o1	14	-12	1	-1	6	0	.	.
O=C(Nc1cccc(Cl)c1)Nc1ccc2c(c1)OCO2	11	-1	19	15	32	69	9	6
COc1cccc(CN(C)C(=O)c2ccc(S(=O)(=O)Nc3ccccc3C)cc2)c1OC	10	-5	8	.	.	.	.	.
CCOc1ccccc1NC(=O)c1cc(S(=O)(=O)NCc2ccco2)ccc1F	2	-6	1	-5	40*	33	3	-7
O=C1c2[nH]nc(-c3ccccc3)c2C(c2ccc(F)cc2)N1Cc1ccccc1 (stereo not drawn)	-19	-8	6	.	.	.	.	.
CC1(C(=O)NS(=O)(=O)c2cccc(C#N)c2)CCN1C(=O)CC1CCCC1 (stereo not drawn)	1	-6	0	.	.	.	.	.
Cc1ccccc1-c1nnn(Cc2cccc(S(=O)(=O)N3CCOCC3)c2)n1	60*	-7	10	5	44*	10	44*	16
CC(=O)n1c(-c2ccccc2)c(CO)c2ccccc21	-3	-5	2	-8	-24	42	.	.
O=C(Nc1ccc(Cl)cc1)N1CCc2ccccc2C1	0	-5	30	-20	-21	27	.	.
COc1ccc(C(=O)c2[nH]c(N)c(C(=O)NCCc3c[nH]c4ccccc34)c2-c2ccc(OC)c(OC)c2)cc1	31	5	6	.	.	.	.	.
CCc1ccc2nc(NC(=O)C3CSC4(C)CCC(=O)N34)sc2c1 (stereo not drawn)	-11	-4	4	-20	-32	10	.	.
COc1ccc(OCCCC(=O)OC(C)C(=O)Nc2ccc(NC(C)=O)cc2)cc1 (stereo not drawn)	-6	2	1	0	-12	19	.	.
O=C1CC(c2ccccc2)CC(O)=C1C=NCc1ccccc1 (stereo not drawn)	-16	-4	-1	-21	-11	10	.	.
N#Cc1ccc(NC(=O)COC(=O)c2cccc(S(=O)(=O)N3CCCC3)c2)cc1	10	1	3	.	.	.	.	.
O=C(Nc1cccc(Cl)c1N1CCOCC1)c1ccco1	-1	-5	0	-15	-25	7	.	.
NC(=O)c1ccc(NC(=O)c2ccc(CN3CCOCC3)cc2)cc1	2	-3	7	1	0	5	.	.
COc1ccccc1N1CCN(C(=O)c2cc3sccc3n2C)CC1	28	-3	20	-24	-29	17	.	.
SMILES	TAAR1 antag	GalR3 antagonist	TAAR1 ag	CHO parental Ca	OX1R antag-1	OX1R antag-2	OX1R Ca confirm	CHO Ca triplic
N#Cc1c(C(F)(F)F)cc(-c2ccco2)nc1SCc1ccccn1	1	4	0	21	44	5	-18	3
CCC(=O)N1CCC1(C)C(=O)NCc1ccc(SC)cc1 (stereo not drawn)	-19	-3	0	.	.	.	.	.
Cc1sc(NC(=O)C2CCCCC2C(=O)O)c(C(N)=O)c1-c1ccccc1 (stereo not drawn)	-4	-5	9	-4	-27	34	.	.
Cc1ccc(C)c(OCC(=O)N/N=C/c2c(C)nn(-c3ccccc3)c2Cl)c1	53*	-2	11	-20	34	31	10	-9
COc1ccccc1CNC(=O)C(=O)NCCC1CCCCN1S(=O)(=O)c1ccc(C)cc1 (stereo not drawn)	-3	-7	2	2	-16	34	.	.
O=C(CCCOc1ccccc1)Nc1ccc(Cl)c(S(=O)(=O)N2CCOCC2)c1	34	-5	11	2	38	23	6	4
Cc1ccc(S(=O)(=O)N2C[C@H]3C(=O)C[C@@H](c4ccccc4)N(S(=O)(=O)c4ccc(C)cc4)[C@H]3C[C@H]2c2ccccc2F)cc1	-8	-6	2	.	.	.	.	.
Cc1cc(C)c(NC(=O)CN(C)CC(=O)Nc2cccc(S(=O)(=O)N(C)c3ccccc3)c2)c(C)c1	89*	-3	44*	1	37*	16	8	-10
CCOC(=O)C(Cc1ccccc1)NC(=O)Cn1nnc(-c2ccccc2)n1 (stereo not drawn)	15	-3	25	13	29	25	52*	17
Cc1cc(N2CCN(c3ccc(F)cc3)CC2)nc(-c2ccccc2)n1	-6	0	1	-41	37	53	-21	-12
CCc1cc2c(COC(=O)c3cc(S(=O)(=O)N4CCOCC4)ccc3F)cc(=O)oc2cc1O	48	19*	6	-8	33	23	8	-10
CCc1nc2ccc(C(=O)N3CCN(S(=O)(=O)CC)CC3)cn2c1N(CC)Cc1cccc(Br)c1	-50	-5	-2	.	.	.	.	.
O=C(Nc1ccc([N+](=O)[O-])cc1)c1ccc(Cn2cc([N+](=O)[O-])cn2)cc1	40	-1	15	6	19	10	.	.
O=C(NCc1cccnc1)c1cc(C2CCCCN2S(=O)(=O)c2cccc3cccnc23)on1 (stereo not drawn)	-9	-4	0	.	.	.	.	.
COc1cccc(COC(=O)C2CCN(S(=O)(=O)c3ccc(C)cc3)CC2)c1OC	-22	-3	1	-5	-10	9	.	.
CCCc1nc2ccccc2n1C(CCSC)C(=O)NC(C)(C)C (stereo not drawn)	-16	-1	-1	.	.	.	.	.
